Measurements taken from ChEMBL document CHEMBL1811902, “Thermodynamic and biological evaluation of a thrombin binding aptamer modified with several unlocked nucleic acid (UNA) monomers and a 2'-C-piperazino-UNA monomer” (Bioorg Med Chem, 2011).

Assays:
[1] = Thermodynamic stability in pH 7.0 buffer containing 100 mM Kcl, 10 mM sodium cacodylate; assay type: physicochemical
Procedure, shortened: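 UV melting at 295 nm over 5–95 °C at 0.2 °C/min. Samples annealed 5 min at 80 °C, then slowly cooled. Nine strand concentrations spanning 10^-5–10^-6 M, set from absorbance above 80 °C. Heating and cooling profiles recorded. Thermodynamic parameters from non-linear fitting of melting curves with a unimolecular transition model.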

[2] = target: Prothrombin (Homo sapiens, UniProt P00734); assay: Binding affinity to thrombin at 37 degC by isothermal titration calorimetry
Procedure, shortened: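 ITC at 37 °C. One 0.2 µL pre-injection, discarded, then 19 × 2 µL injections. Heat of dilution from aptamer-into-buffer injections subtracted.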

[3] = test system: Plasma; assay: Anticoagulant activity in human plasma assessed as time required for clot formation at 0.33 mM at 37 degC; assay type: functional
Procedure, shortened: (§1)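 Pooled citrate plasma from four healthy donors. Thrombin reagent pre-incubated with aptamer at 0.33 mM for 5 min, then mixed with an equal volume of plasma. Clotting time (thrombin time, seconds) read at 37 °C on an automated coagulation analyser. Antithrombin effect taken as the extra clotting time over a water-added reference.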

[4] = test system: Plasma; assay: Anticoagulant activity in human plasma assessed as time required for clot formation in presence of compound minus time required for clot formation in absence of compound at 0.33 mM at 37 degC; assay type: functional; procedure, shortened: as §1

Row | SMILES | Tm [1] [°C] | Kd [2] [nM] | Time [3] [s] | Time [4] [s]
1 | Cc1cn([C@H]2C[C@H](OP(N)(=O)OC[C@H]3O[C@@H](n4cnc5c(=O)[nH]c(N)nc54)C[C@@H]3OP(N)(=O)OC[C@H]3O[C@@H](n4cnc5c(=O)[nH]c(N)nc54)C[C@@H]3O)[C@@H](COP(N)(=O)O[C@H]3C[C@H](n4cc(C)c(=O)[nH]c4=O)O[C@@H]3COP(N)(=O)O[C@H]3C[C@H](n4cnc5c(=O)[nH]c(N)nc54)O[C@@H]3COP(N)(=O)O[C@H]3C[C@H](n4cnc5c(=O)[nH]c(N)nc54)O[C@@H]3COP(N)(=O)O[C@H]3C[C@H](n4cc(C)c(=O)[nH]c4=O)O[C@@H]3COP(N)(=O)O[C@H]3C[C@H](n4cnc5c(=O)[nH]c(N)nc54)O[C@@H]3COP(N)(=O)OC[C@@H](COP(N)(=O)O[C@H]3C[C@H](n4cnc5c(=O)[nH]c(N)nc54)O[C@@H]3COP(N)(=O)O[C@@H]3C[C@@H](COP(N)(=O)O[C@H]4C[C@H](n5cc(C)c(=O)[nH]c5=O)O[C@@H]4COP(N)(=O)O[C@H]4C[C@H](n5c(C)cc(=O)[nH]c5=O)O[C@@H]4COP(N)(=O)O[C@H]4C[C@H](n5cnc6c(=O)[nH]c(N)nc65)O[C@@H]4COP(N)(=O)O[C@H]4C[C@H](n5cnc6c(=O)[nH]c(N)nc65)O[C@@H]4COC(=O)CCCC[C@@H]4SC[C@@H]5NC(=O)N[C@@H]54)O[C@H]3n3cnc4c(=O)[nH]c(N)nc43)O[C@H](CN3CCNCC3)n3ccc(=O)[nH]c3=O)O2)c(=O)[nH]c1=O (stereo partly drawn) | 45.2 | 52.6 | 31.2 | 12.2
2 | Cc1cn([C@H]2C[C@H](OP(N)(=O)OC[C@H]3O[C@@H](n4cnc5c(=O)[nH]c(N)nc54)C[C@@H]3OP(N)(=O)OC[C@H]3O[C@@H](n4cnc5c(=O)[nH]c(N)nc54)C[C@@H]3O)[C@@H](COP(N)(=O)OC[C@@H](COP(N)(=O)O[C@H]3C[C@H](n4cnc5c(=O)[nH]c(N)nc54)O[C@@H]3COP(N)(=O)O[C@H]3C[C@H](n4cnc5c(=O)[nH]c(N)nc54)O[C@@H]3COP(N)(=O)O[C@H]3C[C@H](n4cc(C)c(=O)[nH]c4=O)O[C@@H]3COP(N)(=O)O[C@H]3C[C@H](n4cnc5c(=O)[nH]c(N)nc54)O[C@@H]3COP(N)(=O)OC[C@@H](COP(N)(=O)O[C@H]3C[C@H](n4cnc5c(=O)[nH]c(N)nc54)O[C@@H]3COP(N)(=O)O[C@@H]3C[C@@H](COP(N)(=O)O[C@H]4C[C@H](n5cc(C)c(=O)[nH]c5=O)O[C@@H]4COP(N)(=O)O[C@H]4C[C@H](n5cc(C)c(=O)[nH]c5=O)O[C@@H]4COP(N)(=O)O[C@H]4C[C@H](n5cnc6c(=O)[nH]c(N)nc65)O[C@@H]4COP(N)(=O)O[C@H]4C[C@H](n5cnc6c(=O)[nH]c(N)nc65)O[C@@H]4COC(=O)CCCC[C@@H]4SC[C@@H]5NC(=O)N[C@@H]54)O[C@H]3n3cnc4c(=O)[nH]c(N)nc43)O[C@H](CO)n3ccc(=O)[nH]c3=O)O[C@H](CO)n3ccc(=O)[nH]c3=O)O2)c(=O)[nH]c1=O (stereo partly drawn) | 48.1 | 300 | 28.7 | 9.7
3 | Cc1cn([C@H]2C[C@H](OP(N)(=O)OC[C@@H]3C[C@@H](OP(N)(=O)OC[C@H]4O[C@@H](n5cnc6c(=O)[nH]c(N)nc65)C[C@@H]4OP(N)(=O)OC[C@H]4O[C@@H](n5ccc(=O)[nH]c5=O)[C@H](O)[C@@H]4OP(N)(=O)OC[C@H]4O[C@@H](n5cnc6c(=O)[nH]c(N)nc65)[C@H](O)[C@@H]4OP(N)(=O)OC[C@H]4O[C@@H](n5ccc(=O)[nH]c5=O)[C@H](O)[C@@H]4OP(N)(=O)OC[C@H]4O[C@@H](n5cnc6c(=O)[nH]c(N)nc65)C[C@@H]4OP(N)(=O)OC[C@H]4O[C@@H](n5cnc6c(=O)[nH]c(N)nc65)C[C@@H]4OP(N)(=O)OC[C@H]4O[C@@H](n5ccc(=O)[nH]c5=O)[C@H](O)[C@@H]4OP(N)(=O)OC[C@H]4O[C@@H](n5cc(C)c(=O)[nH]c5=O)C[C@@H]4OP(N)(=O)OC[C@H]4O[C@@H](n5cnc6c(=O)[nH]c(N)nc65)C[C@@H]4OP(N)(=O)OC[C@H]4O[C@@H](n5cnc6c(=O)[nH]c(N)nc65)C[C@@H]4O)[C@H](n4cnc5c(=O)[nH]c(N)nc54)O3)[C@@H](COP(N)(=O)O[C@H]3[C@@H](O)[C@H](n4ccc(=O)[nH]c4=O)O[C@@H]3COP(N)(=O)O[C@H]3C[C@H](n4cnc5c(=O)[nH]c(N)nc54)O[C@@H]3COP(N)(=O)O[C@H]3C[C@H](n4cnc5c(=O)[nH]c(N)nc54)O[C@@H]3COC(=O)CCCC[C@@H]3SC[C@@H]4NC(=O)N[C@@H]43)O2)c(=O)[nH]c1=O (stereo partly drawn) | 29.7 |  | 19 | 0
4 | Cc1cn([C@H]2C[C@H](OP(N)(=O)OC[C@@H]3C[C@@H](OP(N)(=O)OC[C@H]4O[C@@H](n5cnc6c(=O)[nH]c(N)nc65)C[C@@H]4OP(N)(=O)OC[C@H]4O[C@@H](n5ccc(=O)[nH]c5=O)[C@H](O)[C@@H]4OP(N)(=O)OC[C@H]4O[C@@H](n5cnc6c(=O)[nH]c(N)nc65)C[C@@H]4OP(N)(=O)OC[C@H]4O[C@@H](n5cc(C)c(=O)[nH]c5=O)C[C@@H]4OP(N)(=O)OC[C@H]4O[C@@H](n5cnc6c(=O)[nH]c(N)nc65)C[C@@H]4OP(N)(=O)OC[C@H]4O[C@@H](n5cnc6c(=O)[nH]c(N)nc65)C[C@@H]4OP(N)(=O)OC[C@H]4O[C@@H](n5cc(C)c(=O)[nH]c5=O)C[C@@H]4OP(N)(=O)OC[C@H]4O[C@@H](n5cc(C)c(=O)[nH]c5=O)C[C@@H]4OP(N)(=O)OC[C@H]4O[C@@H](n5cnc6c(=O)[nH]c(N)nc65)C[C@@H]4OP(N)(=O)OC[C@H]4O[C@@H](n5cnc6c(=O)[nH]c(N)nc65)C[C@@H]4O)[C@H](n4cnc5c(=O)[nH]c(N)nc54)O3)[C@@H](COP(N)(=O)O[C@H]3C[C@H](n4cc(C)c(=O)[nH]c4=O)O[C@@H]3COP(N)(=O)O[C@H]3C[C@H](n4cnc5c(=O)[nH]c(N)nc54)O[C@@H]3COP(N)(=O)O[C@H]3C[C@H](n4cnc5c(=O)[nH]c(N)nc54)O[C@@H]3CO)O2)c(=O)[nH]c1=O (stereo partly drawn) |  | 37 |  | 
5 | Cc1cn([C@H]2C[C@H](OP(N)(=O)OC[C@@H]3C[C@@H](OP(N)(=O)OC[C@H]4O[C@@H](n5cnc6c(=O)[nH]c(N)nc65)C[C@@H]4OP(N)(=O)OC[C@H]4O[C@@H](n5cc(C)c(=O)[nH]c5=O)C[C@@H]4OP(N)(=O)OC[C@H]4O[C@@H](n5cnc6c(=O)[nH]c(N)nc65)C[C@@H]4OP(N)(=O)OC[C@H]4O[C@@H](n5cc(C)c(=O)[nH]c5=O)C[C@@H]4OP(N)(=O)OC[C@H]4O[C@@H](n5cnc6c(=O)[nH]c(N)nc65)C[C@@H]4OP(N)(=O)OC[C@H]4O[C@@H](n5cnc6c(=O)[nH]c(N)nc65)C[C@@H]4OP(N)(=O)OC[C@H](COP(N)(=O)OC[C@H]4O[C@@H](n5cc(C)c(=O)[nH]c5=O)C[C@@H]4OP(N)(=O)OC[C@H]4O[C@@H](n5cnc6c(=O)[nH]c(N)nc65)C[C@@H]4OP(N)(=O)OC[C@H]4O[C@@H](n5cnc6c(=O)[nH]c(N)nc65)C[C@@H]4O)O[C@H](CO)n4ccc(=O)[nH]c4=O)[C@H](n4cnc5c(=O)[nH]c(N)nc54)O3)[C@@H](COP(N)(=O)OC[C@@H](COP(N)(=O)O[C@H]3C[C@H](n4cnc5c(=O)[nH]c(N)nc54)O[C@@H]3COP(N)(=O)O[C@H]3C[C@H](n4cnc5c(=O)[nH]c(N)nc54)O[C@@H]3COC(=O)CCCC[C@@H]3SC[C@@H]4NC(=O)N[C@@H]43)O[C@H](CO)n3ccc(=O)[nH]c3=O)O2)c(=O)[nH]c1=O (stereo partly drawn) | 47.4 |  | 19.4 | 0.4
6 | Cc1cn([C@H]2C[C@H](OP(N)(=O)OC[C@@H]3C[C@@H](OP(N)(=O)OC[C@H]4O[C@@H](n5cnc6c(=O)[nH]c(N)nc65)C[C@@H]4OP(N)(=O)OC[C@H](COP(N)(=O)OC[C@H]4O[C@@H](n5cnc6c(=O)[nH]c(N)nc65)C[C@@H]4OP(N)(=O)OC[C@H]4O[C@@H](n5cc(C)c(=O)[nH]c5=O)C[C@@H]4OP(N)(=O)OC[C@H]4O[C@@H](n5cnc6c(=O)[nH]c(N)nc65)C[C@@H]4OP(N)(=O)OC[C@H]4O[C@@H](n5cnc6c(=O)[nH]c(N)nc65)C[C@@H]4OP(N)(=O)OC[C@H](COP(N)(=O)OC[C@H]4O[C@@H](n5cc(C)c(=O)[nH]c5=O)C[C@@H]4OP(N)(=O)OC[C@H]4O[C@@H](n5cnc6c(=O)[nH]c(N)nc65)C[C@@H]4OP(N)(=O)OC[C@H]4O[C@@H](n5cnc6c(=O)[nH]c(N)nc65)C[C@@H]4O)O[C@H](CO)n4ccc(=O)[nH]c4=O)O[C@H](CO)n4ccc(=O)[nH]c4=O)[C@H](n4cnc5c(=O)[nH]c(N)nc54)O3)[C@@H](COP(N)(=O)OC[C@@H](COP(N)(=O)O[C@H]3C[C@H](n4cnc5c(=O)[nH]c(N)nc54)O[C@@H]3COP(N)(=O)O[C@H]3C[C@H](n4cnc5c(=O)[nH]c(N)nc54)O[C@@H]3COC(=O)CCCC[C@@H]3SC[C@@H]4NC(=O)N[C@@H]43)O[C@H](CO)n3ccc(=O)[nH]c3=O)O2)c(=O)[nH]c1=O (stereo partly drawn) | 51 |  | 19.5 | 0.5
